Data as given in ChEMBL document CHEMBL3120138, “Glucocorticoid receptor modulators informed by crystallography lead to a new rationale for receptor selectivity, function, and implications for structure-based design” (J Med Chem, 2014).
pIC50, pKi: −log10 of the molar value. Values belong to the compound of their own block, whether it stands above or below them. The source made the active and inactive calls. The rule behind the calls is not given here.

Legend:
Rattus norvegicus [1] = test: Antiinflammatory activity in Lewis rat collagen-induced arthritis model assessed as reduction in ankle diameter at 10 mg/kg, po administered for 15 days measured during compound dosing; assay type: functional, organism-based; set-up: dose 10 mg/kg
Summary of the method: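 Female Lewis rats received collagen injected at the tail base, and disease developed over 14 d. Responding rats (groups of n = 10) were then dosed orally once daily for the next 15 d. Ankle/paw diameter was measured throughout the live phase and summarised as AUC. Hindpaw histology was scored blind from 0 (normal) to 5 (vehicle-level). Statistics used Student's t test vs vehicle, p < 0.01.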

Rattus norvegicus [2] = test: Antiinflammatory activity in po dosed Sprague-Dawley rat assessed as inhibition of carrageenan-induced IL-1beta secretion incubated for 2 hrs prior to carrageenan challenge measured after 5 hrs by ELISA; assay type: functional
Summary of the method: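 Male Sprague-Dawley rats (n = 5/group) were dosed at t = 0, and carrageenan was injected into the rear footpad at 2 h. At 5 h the animals were euthanised and the hindpaws weighed to measure edema. Paw exudate was assayed for IL-1β by ELISA.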

Rattus norvegicus [3] = test: Antiinflammatory activity in po dosed Sprague-Dawley rat assessed as inhibition of carrageenan-induced paw edema incubated for 2 hrs prior to carrageenan challenge measured after 5 hrs […]; assay type: functional
[4] = Antiinflammatory activity in PMA-differentiated human U937 cells assessed as inhibition of LPS-induced TNFalpha production incubated for 60 mins prior to LPS challenge measured after 24 hrs; assay type: functional, cell-based; conditions: U-937
Summary of the method: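 U-937 cells (100 000/well) were differentiated with 20 nM PMA overnight at 37 °C, then refed with PMA-free medium. Cells were pretreated with compound for 60 min, then stimulated with LPS (stock 400 ng/mL) for 24 h at 37 °C. Secreted TNFα was measured by EIA/RIA. Ten-point half-log dilutions were used, each concentration in triplicate.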

[5] = Antiinflammatory activity in human CCD-39SK cells assessed as inhibition of IL-1beta-induced IL-6 production incubated for 60 mins prior to IL-1beta induction measured after 24 hrs; assay type: functional, cell-based
Summary of the method: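 CCD-39SK fibroblasts (20 000/well) were grown in MEM with 2% charcoal/dextran-treated FBS. Cells were pretreated with compound for 60 min, then stimulated with rhIL-1β (1 ng/mL final) for 24 h at 37 °C. IL-6 in clarified supernatant was measured. […] Ten-point half-log dilutions were used, each in triplicate.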

[6] = molecular target: T1, Glucocorticoid receptor (Homo sapiens) (UniProt P04150); test: Transactivation of human glucocorticoid receptor expressed in HEK293 cells at 10 uM after 24 hrs by luciferase reporter gene assay relative to control; assay type: cell-based
T1 sequence (whole entry): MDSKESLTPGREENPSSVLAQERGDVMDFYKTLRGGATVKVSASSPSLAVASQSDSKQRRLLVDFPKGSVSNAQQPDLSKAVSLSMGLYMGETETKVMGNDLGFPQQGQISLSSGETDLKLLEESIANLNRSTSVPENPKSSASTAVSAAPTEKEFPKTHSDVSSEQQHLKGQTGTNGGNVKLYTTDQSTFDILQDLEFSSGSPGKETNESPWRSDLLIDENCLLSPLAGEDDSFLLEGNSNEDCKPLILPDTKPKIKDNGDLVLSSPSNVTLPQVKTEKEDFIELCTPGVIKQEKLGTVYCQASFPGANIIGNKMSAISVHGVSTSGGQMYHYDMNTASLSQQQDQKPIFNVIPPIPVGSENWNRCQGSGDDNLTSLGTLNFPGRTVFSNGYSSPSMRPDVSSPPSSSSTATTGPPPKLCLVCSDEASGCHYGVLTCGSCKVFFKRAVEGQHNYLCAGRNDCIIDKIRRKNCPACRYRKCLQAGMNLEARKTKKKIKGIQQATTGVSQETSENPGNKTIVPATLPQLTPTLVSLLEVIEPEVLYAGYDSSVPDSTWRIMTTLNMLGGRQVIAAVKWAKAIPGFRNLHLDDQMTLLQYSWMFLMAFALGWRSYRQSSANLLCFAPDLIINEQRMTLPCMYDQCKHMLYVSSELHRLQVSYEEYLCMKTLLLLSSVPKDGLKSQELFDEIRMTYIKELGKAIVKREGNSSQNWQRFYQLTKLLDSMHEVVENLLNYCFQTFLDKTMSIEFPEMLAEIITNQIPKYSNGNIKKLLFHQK
Summary of the method: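 HEK293 cells were transfected in DMEM with 5% charcoal-stripped FBS, using a CMV-hGR plasmid and a luciferase reporter driven by 2×GRE plus the TK promoter. After overnight incubation, cells were replated and exposed to compound for 24 h, then lysed for luciferase readout.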

[7] = molecular target: T2, Mineralocorticoid receptor (Homo sapiens, UniProt P08235); test: Displacement of [3H]-aldosterone from human mineralocorticoid receptor expressed in HEK293 cells; assay type: cell-based
T2 sequence (P08235 whole entry): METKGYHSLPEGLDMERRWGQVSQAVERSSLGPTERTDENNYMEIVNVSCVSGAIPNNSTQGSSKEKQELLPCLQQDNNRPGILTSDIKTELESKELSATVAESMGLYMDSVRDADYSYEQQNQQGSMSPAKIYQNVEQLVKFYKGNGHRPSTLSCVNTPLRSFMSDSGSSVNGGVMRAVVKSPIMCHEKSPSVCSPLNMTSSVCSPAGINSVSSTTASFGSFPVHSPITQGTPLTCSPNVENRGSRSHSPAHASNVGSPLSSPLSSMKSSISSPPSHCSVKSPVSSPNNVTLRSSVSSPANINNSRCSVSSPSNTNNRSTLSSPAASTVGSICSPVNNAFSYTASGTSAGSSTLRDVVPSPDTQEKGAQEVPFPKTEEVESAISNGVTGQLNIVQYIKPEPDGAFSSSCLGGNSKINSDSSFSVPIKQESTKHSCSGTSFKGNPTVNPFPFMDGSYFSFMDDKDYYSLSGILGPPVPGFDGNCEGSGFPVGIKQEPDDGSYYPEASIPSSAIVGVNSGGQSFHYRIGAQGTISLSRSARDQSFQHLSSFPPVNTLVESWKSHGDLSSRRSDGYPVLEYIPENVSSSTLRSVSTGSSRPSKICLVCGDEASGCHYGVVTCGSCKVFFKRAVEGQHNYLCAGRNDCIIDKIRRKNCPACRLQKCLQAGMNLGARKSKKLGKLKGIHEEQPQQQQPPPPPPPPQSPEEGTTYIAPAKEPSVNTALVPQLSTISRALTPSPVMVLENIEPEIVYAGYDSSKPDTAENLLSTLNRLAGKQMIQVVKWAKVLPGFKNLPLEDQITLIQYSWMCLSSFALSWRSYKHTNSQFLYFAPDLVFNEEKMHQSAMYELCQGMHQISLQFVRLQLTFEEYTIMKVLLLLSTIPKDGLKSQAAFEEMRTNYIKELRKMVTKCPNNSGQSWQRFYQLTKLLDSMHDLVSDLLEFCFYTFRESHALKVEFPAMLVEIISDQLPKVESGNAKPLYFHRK
Summary of the method: (§1)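 Competition binding used lysates of HEK293 cells overexpressing the human receptor. The tracer was ³H-aldosterone for MR and ³H-methyltrienolone for PR. Competitor was tested from 0.01 nM to 10 μM. IC50 was converted to Ki by Cheng–Prusoff. Values are means of at least three experiments, each run in triplicate.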

Glucocorticoid receptor = molecular target: T3, Glucocorticoid receptor (Homo sapiens, UniProt P04150); test: Displacement of [3H]-dexamethasone from human glucocorticoid receptor expressed in HEK293 cells; assay type: cell-based
T3 sequence (P04150 whole entry): T1 sequence (whole entry)

Progesterone receptor = molecular target: T4, Progesterone receptor (Homo sapiens, UniProt P06401); test: Displacement of [3H]-methyltrienolone from human progesterone receptor expressed in HEK293 cells; assay type: cell-based; summary of the method: as §1
T4 sequence (P06401 whole entry): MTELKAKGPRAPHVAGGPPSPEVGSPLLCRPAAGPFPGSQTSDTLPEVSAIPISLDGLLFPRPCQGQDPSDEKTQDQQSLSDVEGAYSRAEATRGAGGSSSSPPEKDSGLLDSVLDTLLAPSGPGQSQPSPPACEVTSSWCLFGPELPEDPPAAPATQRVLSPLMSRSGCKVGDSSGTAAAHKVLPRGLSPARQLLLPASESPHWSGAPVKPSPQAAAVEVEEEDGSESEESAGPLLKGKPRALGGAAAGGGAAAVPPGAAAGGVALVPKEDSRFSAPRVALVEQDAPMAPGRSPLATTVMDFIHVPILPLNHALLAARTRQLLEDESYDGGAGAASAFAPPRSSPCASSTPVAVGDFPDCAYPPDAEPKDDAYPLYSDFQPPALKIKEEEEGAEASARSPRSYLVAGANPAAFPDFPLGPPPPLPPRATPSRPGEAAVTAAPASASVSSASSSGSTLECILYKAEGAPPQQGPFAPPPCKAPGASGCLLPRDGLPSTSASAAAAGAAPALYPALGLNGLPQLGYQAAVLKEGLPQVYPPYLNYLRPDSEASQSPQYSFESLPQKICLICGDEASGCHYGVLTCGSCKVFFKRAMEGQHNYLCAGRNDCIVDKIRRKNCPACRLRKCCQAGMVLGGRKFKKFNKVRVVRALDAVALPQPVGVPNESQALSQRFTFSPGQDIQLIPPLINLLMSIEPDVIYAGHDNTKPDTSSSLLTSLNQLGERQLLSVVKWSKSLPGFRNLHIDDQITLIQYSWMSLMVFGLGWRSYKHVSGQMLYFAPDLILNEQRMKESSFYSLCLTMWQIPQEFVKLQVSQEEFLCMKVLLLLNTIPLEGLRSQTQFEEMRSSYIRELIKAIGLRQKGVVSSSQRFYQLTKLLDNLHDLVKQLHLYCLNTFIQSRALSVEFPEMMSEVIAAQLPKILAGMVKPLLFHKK

pIC50 [4]: 8.09
pIC50 [5]: 8.14
Efficacy [6]: 114%
pKi [7]: 9.54
Structure (SMILES): C[C@]12C=CC(=O)C=C1CC[C@@H]1[C@@H]2[C@@H](O)C[C@@]2(C)[C@H]1CC[C@]2(O)C(=O)CO [PREDNISOLONE]
Activity (Rattus norvegicus [1]): Active
ED50 (Rattus norvegicus [2]): 0.31 mg/kg
ED50 (Rattus norvegicus [3]): 7.6 mg/kg

pKi (Glucocorticoid receptor): < 7.00
Structure (SMILES): Nc1cccc(C=C2c3ccccc3CCc3ccccc32)c1

pKi (Progesterone receptor): 6.25
Structure (SMILES): C[C@@H]1C[C@H]2[C@@H]3CCC4=CC(=O)C=C[C@]4(C)[C@@]3(F)[C@@H](O)C[C@]2(C)[C@@]1(O)C(=O)CO [DEXAMETHASONE]

pKi (Glucocorticoid receptor): < 7.00
Structure (SMILES): CS(=O)(=O)Nc1ccc(C=C2c3ccccc3CCc3ccccc32)cc1

pKi (Glucocorticoid receptor): < 7.00
Structure (SMILES): CCOc1cccc2c1/C(=C(/CC)c1cccc(N(CC)S(C)(=O)=O)c1)c1ccccc1OC2

pKi (Glucocorticoid receptor): < 7.00
Structure (SMILES): CNS(=O)(=O)c1cccc(C=C2c3ccccc3CCc3ccccc32)c1

pKi (Glucocorticoid receptor): < 7.00
Structure (SMILES): CS(=O)(=O)Nc1ccccc1C=C1c2ccccc2CCc2ccccc21

pKi (Glucocorticoid receptor): < 7.00
Structure (SMILES): C(=C1c2ccccc2CCc2ccccc21)c1ccccc1
